SENP6 block – inhibitors of human SENP6 protease; Q9GZR1; inhibition, % at 10 µM; actives 1.8% (n = 330,000); Recombinant SENP6 catalytic domain, aminoluciferin luminescence;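 active = inhibition above about 50% at the single tested dose, limit read from the data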
SENP1 inh – inhibitors of human SENP1 SUMO protease catalytic domain | actives 0.21% (n = 360,000) | inhibition, % at 10 µM | recombinant SENP1 catalytic domain, CyPet-SUMO1-YPet FRET cleavage | Q9P0U3;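 active = inhibition at least 30% at 10 µM, raw YFP signal under a set limit, fluorescence ratio 0.5 to 1.5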
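Test system: human SENP1 catalytic domain; medium: Tris pH 8 buffer plus EDTA, NaCl, BME, BSA, NP40, catalase; incubation: 50 min reaction at room temperature; technique: FRET, CFP and YFP emission; controls: no-enzyme low control and enzyme-plus-DMSO high control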
SENP7 inh – SENP7 protease inhibition; actives 1.5% (n = 330,000); Q9BQF6; AID 434973; recombinant SENP7, Z-RLRGG-aminoluciferin luminescence, 40 min; inhibition, % at 5 µM;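 active = inhibition above about 50% at the single test dose, limit read from the data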
SENP8 block-1 – blocks human SENP8 cleavage of Nedd8 substrate. Q96LD8. recombinant SENP8, Nedd8 substrate fluorescence. inhibition, % at 20 µM. actives 0.64% (n = 360,000). AID 602440; in the data active = inhibition mostly above about 40%, no sharp cut-off; inactive = mostly below about 27%
SENP8 block-2 – inhibitors of human SENP8 protease. AID 2540. inhibition, % at 10 µM. Q96LD8. purified SENP8, Z-RLRGG-aminoluciferin cleavage, luminescence. actives 1.2% (n = 330,000); in the data active = inhibition above about 50%
CendR NRP1 mod – alters CendR peptide binding to human NRP-1; FAM-RPARPAR peptide binding to NRP-1, fluorescence polarization; O14786; inhibition, % at 25 µM; actives 0.85% (n = 360,000);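 active = inhibition or corrected inhibition above about 18%, plus a signal ratio from 0.5 to 1.5, limit read from the data, passing the limit was not always enough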
Target sequence (O14786 whole entry, looked up): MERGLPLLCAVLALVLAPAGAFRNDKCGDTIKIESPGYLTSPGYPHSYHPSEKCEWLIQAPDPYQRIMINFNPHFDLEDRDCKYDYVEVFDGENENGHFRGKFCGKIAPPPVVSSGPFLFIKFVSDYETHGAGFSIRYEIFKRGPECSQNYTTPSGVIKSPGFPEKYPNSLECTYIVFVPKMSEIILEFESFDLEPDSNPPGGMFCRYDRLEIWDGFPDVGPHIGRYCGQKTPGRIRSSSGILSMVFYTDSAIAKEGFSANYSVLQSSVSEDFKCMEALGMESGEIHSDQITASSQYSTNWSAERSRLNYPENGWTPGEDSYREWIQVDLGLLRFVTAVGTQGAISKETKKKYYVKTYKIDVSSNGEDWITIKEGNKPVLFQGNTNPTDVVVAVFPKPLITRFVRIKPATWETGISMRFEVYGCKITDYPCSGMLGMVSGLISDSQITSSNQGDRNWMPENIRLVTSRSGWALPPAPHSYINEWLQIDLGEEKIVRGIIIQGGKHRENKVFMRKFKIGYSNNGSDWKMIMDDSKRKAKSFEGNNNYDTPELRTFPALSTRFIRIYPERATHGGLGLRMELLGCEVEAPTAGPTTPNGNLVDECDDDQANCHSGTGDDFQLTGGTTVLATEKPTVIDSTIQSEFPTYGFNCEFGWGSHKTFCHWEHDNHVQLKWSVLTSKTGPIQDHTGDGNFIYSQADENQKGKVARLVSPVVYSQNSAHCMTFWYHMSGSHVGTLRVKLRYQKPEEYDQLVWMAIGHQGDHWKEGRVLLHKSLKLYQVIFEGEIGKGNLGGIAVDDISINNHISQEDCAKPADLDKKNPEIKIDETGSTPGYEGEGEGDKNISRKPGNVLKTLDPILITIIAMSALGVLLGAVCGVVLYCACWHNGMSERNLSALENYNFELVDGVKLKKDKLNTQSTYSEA
SENP8 conf – human SENP8 inhibition, confirmed; shares compounds with SENP7 inh; Recombinant SENP8, Z-RLRGG-aminoluciferin luminescence, 60 min; inhibition, % at 12.5 µM; actives 40% (n = 6,200);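 active = mean inhibition across replicates above about 50%, limit read from the data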
SENP6 confirm – human SENP6 inhibition, confirmed; shares compounds with SENP7 inh; actives 58% (n = 6,200); inhibition, % at 12.5 µM; recombinant SENP6, Z-RLRGG-aminoluciferin luminescence
SENP7 conf – human SENP7 inhibition, confirmed | shares compounds with SENP7 inh | recombinant SENP7, Z-RLRGG-aminoluciferin luminescence, 40 min | inhibition, % at 12.5 µM | actives 69% (n = 6,200) | AID 488917
Casp3 SENP sel – selectivity test for SENP inhibitors: human caspase-3 inhibition; purified caspase-3, Z-DEVD-aminoluciferin luminescence, 60 min; actives 60% (n = 6,200); inhibition, % at 12.5 µM; shares compounds with SENP7 inh;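 active = mean inhibition above about 50%, limit read from the data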
Luc interf – luminescence interference (SENP counter-screen) | inhibition, % at 12.5 µM | Pre-incubated SENP8/Z-RLRGG-aminoluciferin, luciferase luminescence interference | actives 39% (n = 6,200) | shares compounds with SENP7 inh;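 active = mean inhibition above about 50% when retested at one dose, limit read from the data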
Large screens that a line does not name were inactive (follow-up assays come after a bar, where shown). This is a sample that favours compounds with a hit; in the whole collection about 3.3% have one here.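 Rule for the calls, unless noted: active = mean inhibition above about 50% in the one-dose retest (limit read from the data); inactive = the rest.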

O=C(Nc1cccn2nc(COCCO)nc12)C(c1ccccc1)c1ccccc1	none (no result: SENP6 block, SENP7 inh, SENP8 block-2)
C=CC1=CCN(S(=O)(=O)C(C)(C)C)[C@H]1CCO	none (no result: SENP6 block, SENP7 inh, SENP8 block-2)
COc1ccc2oc(C(=O)Nc3nc4ccccc4[nH]3)c(C)c2c1	SENP6 block 78, SENP7 inh 93, SENP8 block-2 58 | SENP8 conf inactive | SENP6 confirm inactive | SENP7 conf 95 | Casp3 SENP sel 84 | Luc interf 58
C=CCn1c(Cn2c(-c3cnccn3)nc3ccccc32)nc2ccccc21	none (no result: SENP6 block, SENP7 inh, SENP8 block-2)
CC(C)N1CCOC1c1ccccc1 (configuration not stated)	none (no result: SENP6 block, SENP7 inh, SENP8 block-2)
NC(=O)c1c(NC(=O)c2ccccc2F)sc2c1CCCC2	SENP6 block 56 | SENP8 conf inactive | SENP6 confirm inactive | SENP7 conf inactive | Casp3 SENP sel inactive | Luc interf inactive
O=C(Nc1ccc2c(c1)OCCO2)c1cc2sccc2n1Cc1ccccc1	none
Nc1ccn([C@@H]2O[C@H](C(=O)N[C@H](CO)c3ccccc3)[C@@H](O)[C@H]2O)c(=O)n1	none (no result: SENP6 block, SENP7 inh, SENP8 block-2)
Cc1cc(NCCCn2ccnc2)n2ncc(-c3ccccc3)c2n1	SENP6 block 67, SENP7 inh 55 | SENP8 conf 53 | SENP6 confirm 52 | SENP7 conf 82 | Casp3 SENP sel 60 | Luc interf inactive
Fc1ccc(N/N=C/C=C/c2ccccc2)c(F)c1	none
O=c1cc(-c2ccccc2)oc2ccc(O)cc12	SENP6 block 65.8, SENP7 inh 55.5 | SENP8 conf 53.7 | SENP6 confirm 51.4 | SENP7 conf 81.9 | Casp3 SENP sel 65.8 | Luc interf 70.6
O=c1cc(-c2ccco2)oc2ccc(Cl)cc12	none (no result: SENP6 block, SENP7 inh, SENP8 block-2)
O=C(/C=C\Nc1ccccn1)c1ccccc1	SENP6 block 95, SENP7 inh 97, SENP8 block-2 90 | SENP8 conf 96 | SENP6 confirm 96 | SENP7 conf 102 | Casp3 SENP sel 97 | Luc interf 94
CN(C)c1cccc(CNC(=O)c2ccc3nc([C@@H]4O[C@H](CO)[C@H](O)[C@H](O)[C@H]4O)[nH]c3c2)c1	none (no result: SENP6 block, SENP7 inh, SENP8 block-2)
C(=Nn1cnnc1)c1ccc2c(c1)CCC2	none (no result: SENP6 block, SENP7 inh, SENP8 block-2)
CSc1ccc(NC(=O)C2(C)CCN2C(=O)c2cc(C)n(C)n2)cc1 (configuration not stated)	none (no result: SENP6 block, SENP7 inh, SENP8 block-2)
Cc1ccc(S(=O)(=O)N2CCCN(C(=O)c3ccc(-n4nccc4C)cc3)CC2)cc1	none
O=c1[nH]c(N/N=C/c2ccccc2)nc2ccccc12	none
Cn1c(C(=O)Nc2ccc3c(c2)OCCO3)cc2sccc21	SENP6 block 74, SENP7 inh 79, SENP8 block-2 70 | SENP8 conf 86 | SENP6 confirm 85 | SENP7 conf 97 | Casp3 SENP sel 70 | Luc interf 74
Cc1ccc(-c2cc(C(F)(F)F)c(C#N)c(=O)[nH]2)cc1	SENP6 block 76, SENP8 block-2 68 | SENP8 conf 65 | SENP6 confirm 66 | SENP7 conf 57 | Casp3 SENP sel 61 | Luc interf inactive
COc1cc(/C=N/Nc2nncc3ccccc23)cc(OC)c1OC	SENP6 block 69.6, SENP7 inh 78.3, SENP8 block-2 58.8 | SENP8 conf 77.1 | SENP6 confirm 75.4 | SENP7 conf 93.5 | Casp3 SENP sel 81.5 | Luc interf 70.6
Cc1ccc(/C=N/c2sc3c(c2C#N)CCC3)o1	SENP6 block 92.6, SENP7 inh 90.7, SENP8 block-2 89.7 | SENP8 conf inactive | SENP6 confirm 83.6 | SENP7 conf 93.9 | Casp3 SENP sel inactive | Luc interf 52.4
COc1cc(NC(=O)c2cc3ccccc3o2)c(OC)cc1Cl	none
Cc1cc(C(=O)N/N=C/c2c(C)nn(-c3ccccc3)c2C)c(C)o1	SENP6 block 50 | SENP8 conf inactive | SENP6 confirm inactive | SENP7 conf 60 | Casp3 SENP sel 55 | Luc interf inactive
CCN(C)C1CN(Cc2cn(Cc3ccc(Cl)cc3)nn2)S(=O)(=O)C1 (configuration not stated)	none (no result: SENP6 block, SENP7 inh, SENP8 block-2)
Cc1cc(N/N=C/c2ccccc2Br)nc2ccccc12	none
CC(=O)c1ccc(Nc2ccc([N+](=O)[O-])c3nonc23)cc1	none
Cc1ccc2oc(C(=O)Nc3nnc(C)s3)c(C)c2c1	SENP7 inh 59 | SENP8 conf inactive | SENP6 confirm inactive | SENP7 conf inactive | Casp3 SENP sel inactive | Luc interf inactive
O=C(Nc1cccc(F)c1)c1ccc2c(c1)OCCO2	SENP6 block 89, SENP7 inh 93, SENP8 block-2 87 | SENP8 conf inactive | SENP6 confirm 88 | SENP7 conf 99 | Casp3 SENP sel 90 | Luc interf 89
CC(=O)Nc1cc(-c2cccc(C(=O)NCCN(C)C)c2)cn2c(-c3ccc(C(C)=O)cc3)cnc12	none (no result: SENP6 block, SENP7 inh, SENP8 block-2)
COc1ccccc1-c1nc(-c2ccc(Br)o2)no1	SENP6 block 83, SENP7 inh 78, SENP8 block-2 78 | SENP8 conf inactive | SENP6 confirm 59 | SENP7 conf 55 | Casp3 SENP sel inactive | Luc interf 65
COc1ccc(-c2cc(C(=O)Nc3ccccc3F)on2)cc1	SENP7 inh 69.8 | SENP8 conf inactive | SENP6 confirm inactive | SENP7 conf inactive | Casp3 SENP sel inactive | Luc interf inactive
O=C(N/N=C/c1ccc2ncccc2c1)c1ccco1	SENP6 block 66, SENP7 inh 66 | SENP8 conf 53 | SENP6 confirm 53 | SENP7 conf 84 | Casp3 SENP sel 87 | Luc interf 64
COC(=O)c1ccc(/C=C/c2ccc3cccc(OC(C)=O)c3n2)cc1	SENP6 block 95, SENP7 inh 91, SENP8 block-2 87 | SENP8 conf 79 | SENP6 confirm 90 | SENP7 conf 98 | Casp3 SENP sel 86 | Luc interf inactive
O=C(/C=C/c1ccc2c(c1)OCO2)c1ccccn1	SENP6 block 75.0, SENP7 inh 71.0, SENP8 block-2 72.9 | SENP8 conf 92.1 | SENP6 confirm 89.4 | SENP7 conf 94.7 | Casp3 SENP sel 69.3 | Luc interf 67.7
O=S(=O)(Cc1ccccc1)Nc1ccc(Br)cn1	none
N/C(=N\OC(=O)COc1cc(Cl)c(Cl)cc1Cl)c1ccccn1	SENP6 block 79, SENP7 inh 77, SENP8 block-2 58 | SENP8 conf inactive | SENP6 confirm 55 | SENP7 conf inactive | Casp3 SENP sel 52 | Luc interf inactive

Screens as filed in PubChem BioAssay.
